Experimental data gathered from unrelated publications.
Protocols differ between the studies behind these lines.
Target: RAC-beta serine/threonine-protein kinase (AKT2, Homo sapiens, UniProt P31751)

Structure (SMILES) | effect on | action | method | tested at | measurement | result
O=C(NCc1ncc(C(F)(F)F)cc1Cl)c1ccc2c(c1)C1(CCS(=O)(=O)CC1)[C@H](C1CC1)N2S(=O)(=O)c1ccc(F)cc1 | cell-free assay |  | competition with immobilised ligand | 1 µM | remaining binding | 100%
Nc1ncnc2occ(-c3ccc(NC(=O)Nc4cc(C(F)(F)F)ccc4F)cc3)c12 | cell-free assay | inhibitor |  | 20 µM | remaining signal | 95%
O=C(NS(=O)(=O)c1ccc(NCC2CCOCC2)c([N+](=O)[O-])c1)c1ccc(N2CCN(Cc3ccc(C(F)(F)F)cc3-c3ccc(Cl)cc3)CC2)cc1Oc1cnc2[nH]ccc2c1 | cell-free assay |  | competition with immobilised ligand | 1 µM | remaining binding | 100%
Nc1nc(NC2CCCCC2)sc1C(=O)c1ccccc1 | enzyme activity | inhibitor |  | 10 µM | remaining activity | 73%
Nc1nc(Nc2ccc(S(N)(=O)=O)cc2)nn1C(=O)c1c(F)cccc1F | cell-free assay |  |  | 0.5 µM | remaining signal | 107%
CC(=O)N1CCC(c2ccc(C(=O)NC3=NCCN3)cc2C(F)(F)F)CC1 | cell-free assay |  | competition with immobilised ligand | 1 µM | remaining binding | 91%
Cc1ccc(NC(=O)c2ccc(C)c(C(F)(F)F)c2)cc1C#Cc1nn(C2CCC(O)CC2)c2ncnc(N)c12 (stereo not drawn) | cell-free assay |  |  | 10 µM | remaining signal | 127%
COc1cc(F)ccc1-c1ncnc(Nc2cccc(C[S@](C)(=N)=O)c2)n1 | enzyme activity | inhibitor |  | 10 µM | activity vs control | 112%
Cc1nccc(COC(=O)N2C[C@@H]3[C@@H](CNC(=O)c4ccc5[nH]nnc5c4)[C@@H]3C2)n1 | cell-free assay |  | competition with immobilised ligand | 1 µM | remaining binding | 98%
COc1cc(Nc2cnc(C#N)c(O[C@H](C)CN(C)C)n2)ncc1-c1cnn(C)c1 | enzyme activity | inhibitor | radiometric | 10 µM | remaining activity | 67%
C=CC(=O)Nc1cc(Nc2nccc(Nc3cc(Cl)c(F)cc3C(C)(C)O)n2)c(OC)cc1N1CC[C@@H](N(C)C)C1 | enzyme activity | inhibitor |  | 1 µM | inhibition | -10%
CCC(=O)N[C@H]1CC[C@@H](C(=O)N(C)c2ccc(-c3nc4ccccc4o3)cc2)C1 | cell-free assay |  | competition with immobilised ligand | 1 µM | remaining binding | 89%
CN1CC(Oc2cnc(C#N)cc2-c2ccn3nc(NC(=O)C4CC4)cc3c2)C1 | enzyme activity | inhibitor |  | 1 µM | inhibition | -3%
CNc1cccc2cc(C(=O)Nc3ccc(C(=O)O)cc3)c(=O)[nH]c12 | enzyme activity | inhibitor |  | 10 µM | inhibition | 3.3%
C[C@@]1(Cc2ccc(C#N)cc2)C(=O)N(c2cc(Cl)cc(Cl)c2)c2ncc(C(=O)NC3(c4nc(C5CCC5)no4)CC3)n21 | cell-free assay |  | competition with immobilised ligand | 1 µM | remaining binding | 100%
CC(C)c1ccc(NC(=O)c2cccs2)c(-c2nc3ccccc3[nH]c2=O)c1 | enzyme activity | inhibitor |  | 1 µM | activity vs control | 102%
CNC(=O)c1ccc(Nc2ncc(C(F)(F)F)c(NCc3nccnc3N(C)S(C)(=O)=O)n2)cc1 | cell-free assay |  | competition with immobilised ligand | 0.1 µM | remaining binding | 77%
Cc1ccc(Nc2nccc(N(C)c3ccc4c(C)n(C)nc4c3)n2)cc1S(N)(=O)=O | enzyme activity | inhibitor |  | 0.5 µM | remaining activity | 107%
O=C(Nc1cnn(-c2csc(C(=O)NC3COC3)c2)c1)Nc1c(F)cccc1Cl | enzyme activity | inhibitor |  | 5 µM | remaining activity | 104%
Nc1nc(Nc2ccccc2)sc1C(=O)c1c(F)cccc1F | enzyme activity | inhibitor |  | 10 µM | remaining activity | 85%
CCCS(=O)(=O)Nc1ccc(F)c(C(=O)c2c[nH]c3ncc(-c4ccc(Cl)cc4)cc23)c1F | enzyme activity | inhibitor |  | 1 µM | inhibition | < 10%
CC/C(=N\NC(=O)NCc1cccc(O)c1)c1ccc(O)c(C)c1O | enzyme activity | inhibitor |  | 0.1 µM | inhibition | 0.2%
O=C1Nc2ccc(Cl)cc2C1=Cc1cc(Cl)c(O)c(Cl)c1 | cell-free assay |  |  | 0.5 µM | remaining signal | 93.9%
CC(C)(C)c1nc(-c2cccc(NS(=O)(=O)c3c(F)cccc3F)c2F)c(-c2ccnc(N)n2)s1 | enzyme activity | inhibitor | radiometric | 1 µM | remaining activity | 91%
FC(F)c1nc2ccccc2n1-c1nc(N2CCOCC2)nc(N2CCOCC2)n1 | enzyme activity | inhibitor |  | 10 µM | remaining activity | 84%
CCN(CC)c1ccc(C2=NNC(=O)CC2C)cc1[N+](=O)[O-] (stereo not drawn) | enzyme activity | inhibitor |  | 10 µM | remaining activity | 101%
COc1cc(Cl)c(C(=O)N[C@@H](CN[C@H]2CC[C@@H](N)CC2)Cc2ccc(C#N)cc2)cc1-c1ccc(CN[C@H](C)c2ccc(C)cc2)o1 | enzyme activity | inhibitor |  | 1 µM | remaining activity | 65%
CNC(=O)c1cc(Oc2ccc(NC(=O)Nc3ccc(Cl)c(C(F)(F)F)c3)cc2)ccn1 | cell-free assay |  |  | 0.5 µM | remaining signal | 103%
C[C@H](c1cccc(C#N)c1)n1cc(Cl)cc(C(N)=O)c1=N | cell-free assay |  | competition with immobilised ligand | 1 µM | remaining binding | 100%
COc1cc2ncnc(Nc3ccc(Oc4ccccc4)cc3C)c2cc1OC | enzyme activity | inhibitor |  | 1 µM | inhibition | 7%
